The source of these data is ChEMBL document CHEMBL1152541, “Staurosporine tethered peptide ligands that target cAMP-dependent protein kinase (PKA): optimization and selectivity profiling” (Bioorg Med Chem, 2009).

The structures appear in SMILES notation. *1 amine or outer side, *2 acyl side, *3 side chain or, on linkers, in order; H or OH if unused. Where a SMILES comes first, the peptide text is derived from it. Bridges are numbered along the chain shown (N, C = ends). [ ]: non-standard residue; d: D form. The star is where a group is joined. Staurosporine = CO[C@@H]1[C@H](N(C)*)C[C@H]2O[C@]1(C)n1c3ccccc3c3c4c(c5c6ccccc6n2c5c31)C(=O)NC4; Suc = O=C(CCC(=O)[*:2])[*:1]; Dap = NC[C@H](N)C(=O)O; βAla = NCCC(=O)O

The target in test [1] is T1, Serine/threonine-protein kinase PLK4 (Homo sapiens) (UniProt O00444).
T1 sequence (whole entry): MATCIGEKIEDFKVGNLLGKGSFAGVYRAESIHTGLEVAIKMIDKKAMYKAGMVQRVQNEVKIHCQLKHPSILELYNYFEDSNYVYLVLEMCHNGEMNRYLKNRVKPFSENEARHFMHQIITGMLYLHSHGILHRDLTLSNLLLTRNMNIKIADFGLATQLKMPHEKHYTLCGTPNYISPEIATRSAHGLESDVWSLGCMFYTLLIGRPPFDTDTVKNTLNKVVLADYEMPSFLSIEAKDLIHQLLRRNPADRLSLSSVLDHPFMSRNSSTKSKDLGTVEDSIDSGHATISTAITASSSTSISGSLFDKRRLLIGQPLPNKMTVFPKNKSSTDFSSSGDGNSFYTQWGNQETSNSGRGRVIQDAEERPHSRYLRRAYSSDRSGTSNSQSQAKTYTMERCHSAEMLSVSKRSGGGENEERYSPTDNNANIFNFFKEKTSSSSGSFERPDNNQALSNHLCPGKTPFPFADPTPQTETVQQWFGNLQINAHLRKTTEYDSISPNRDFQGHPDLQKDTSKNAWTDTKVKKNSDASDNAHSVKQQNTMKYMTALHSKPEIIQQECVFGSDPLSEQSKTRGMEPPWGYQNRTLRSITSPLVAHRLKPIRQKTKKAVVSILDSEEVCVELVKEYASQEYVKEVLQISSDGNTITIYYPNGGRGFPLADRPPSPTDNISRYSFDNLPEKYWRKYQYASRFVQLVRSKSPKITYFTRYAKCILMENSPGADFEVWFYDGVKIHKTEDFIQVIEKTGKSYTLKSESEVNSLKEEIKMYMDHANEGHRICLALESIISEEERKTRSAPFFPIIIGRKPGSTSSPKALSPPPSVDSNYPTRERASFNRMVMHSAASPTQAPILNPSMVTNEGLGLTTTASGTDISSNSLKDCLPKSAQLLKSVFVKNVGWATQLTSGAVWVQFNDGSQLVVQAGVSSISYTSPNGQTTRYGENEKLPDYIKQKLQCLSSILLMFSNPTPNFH
Put plainly: Binding affinity to human PLK4 at 500 nM by cell-based competition binding assay relative to control in presence of DTT.

Test [2] addresses Tyrosine-protein kinase JAK2 (Homo sapiens) (UniProt O60674). Put plainly: Binding affinity to human JAK2 kinase domain 2 at 500 nM by cell-based competition binding assay relative to control in presence of DTT. Put shortly: (§1)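 Competition binding screen (Ambit) across a panel of 90 kinases, scoring test ligand displacement of each kinase's binding relative to control. The screen ran under reducing conditions with 7.5 mM DTT.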

For test [3], the system named is Mast/stem cell growth factor receptor Kit (Homo sapiens), P10721 [D816V]. Put plainly: Binding affinity to human KIT D816V mutant at 500 nM by cell-based competition binding assay relative to control in presence of DTT. Put shortly: as §1
Test [4] addresses Mitogen-activated protein kinase 14 (Homo sapiens) (UniProt Q16539). Put plainly: Binding affinity to human p38alpha at 500 nM by cell-based competition binding assay relative to control in presence of DTT.
Test [5] deals with 3-phosphoinositide-dependent protein kinase 1 (Homo sapiens) (UniProt O15530). Put plainly: Ratio of compound to staurosporine binding affinity to PDK1 in presence of DTT.
In test [6] the target is T2, NUAK family SNF1-like kinase 2 (Homo sapiens) (UniProt Q9H093).
T2 sequence (whole entry): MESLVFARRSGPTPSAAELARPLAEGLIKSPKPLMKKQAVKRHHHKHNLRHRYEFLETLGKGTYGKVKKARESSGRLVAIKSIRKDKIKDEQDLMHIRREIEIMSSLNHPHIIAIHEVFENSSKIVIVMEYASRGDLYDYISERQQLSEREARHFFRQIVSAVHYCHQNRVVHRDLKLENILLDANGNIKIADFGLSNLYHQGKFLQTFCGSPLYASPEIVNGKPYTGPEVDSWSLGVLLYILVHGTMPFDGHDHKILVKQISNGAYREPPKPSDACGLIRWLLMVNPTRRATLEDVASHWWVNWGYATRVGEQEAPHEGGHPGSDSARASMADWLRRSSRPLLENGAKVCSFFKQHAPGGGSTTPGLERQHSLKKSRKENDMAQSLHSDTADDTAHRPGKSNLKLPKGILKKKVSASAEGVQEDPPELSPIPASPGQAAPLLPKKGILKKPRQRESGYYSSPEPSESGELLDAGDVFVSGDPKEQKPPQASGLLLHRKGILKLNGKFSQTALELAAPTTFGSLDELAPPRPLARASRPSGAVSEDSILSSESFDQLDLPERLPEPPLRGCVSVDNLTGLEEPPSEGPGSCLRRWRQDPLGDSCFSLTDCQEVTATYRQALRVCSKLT
Put plainly: Binding affinity to human SNARK at 200 nM by cell-based competition binding assay relative to control in presence of DTT.

The target in test [7] is Proto-oncogene tyrosine-protein kinase Src (Homo sapiens) (UniProt P12931). Put plainly: Binding affinity to human SRC at 200 nM by cell-based competition binding assay relative to control in presence of DTT.
The target of test [8] is T3, Activin receptor type-1B (Homo sapiens) (UniProt P36896).
T3 sequence (whole entry): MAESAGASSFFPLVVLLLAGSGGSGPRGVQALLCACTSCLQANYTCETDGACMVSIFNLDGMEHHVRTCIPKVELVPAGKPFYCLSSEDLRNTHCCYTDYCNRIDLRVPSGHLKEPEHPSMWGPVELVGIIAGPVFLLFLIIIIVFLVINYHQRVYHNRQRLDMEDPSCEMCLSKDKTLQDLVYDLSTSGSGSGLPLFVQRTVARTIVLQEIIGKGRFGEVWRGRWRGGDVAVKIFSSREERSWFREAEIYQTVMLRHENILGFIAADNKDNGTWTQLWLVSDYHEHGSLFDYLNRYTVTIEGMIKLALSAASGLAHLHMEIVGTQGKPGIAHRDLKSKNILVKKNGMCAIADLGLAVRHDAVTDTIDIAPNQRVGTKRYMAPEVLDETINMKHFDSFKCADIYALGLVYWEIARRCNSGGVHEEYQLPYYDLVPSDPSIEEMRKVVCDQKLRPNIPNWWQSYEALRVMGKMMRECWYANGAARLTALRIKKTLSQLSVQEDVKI
Put plainly: Binding affinity to human ACVR1B at 50 nM by cell-based competition binding assay relative to control in presence of DTT. Put shortly: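 Kinase binding profiling ran on a commercial (Ambit) competitive binding screen against a panel of 90 kinases. The screen used reducing conditions with 7.5 mM DTT. To withstand the DTT, the bivalent ligand was tested as its amide isostere, with the disulfide replaced. A staurosporine derivative carrying a 3 β-alanine linker was run as the reference compound.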

The target in test [9] is Macrophage colony-stimulating factor 1 receptor (Homo sapiens) (UniProt P07333). Put plainly: Binding affinity to human CSF1R at 50 nM by cell-based competition binding assay relative to control in presence of DTT. An outline of the steps:
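Commercial (Ambit) competitive kinase-binding panel of 90 kinases measured the binding profile. Run under reducing conditions of 7.5 mM DTT. Binding is expressed relative to control.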

Sequence of Mast/stem cell growth factor receptor Kit (Homo sapiens), P10721 [D816V] (P10721 whole entry D816V): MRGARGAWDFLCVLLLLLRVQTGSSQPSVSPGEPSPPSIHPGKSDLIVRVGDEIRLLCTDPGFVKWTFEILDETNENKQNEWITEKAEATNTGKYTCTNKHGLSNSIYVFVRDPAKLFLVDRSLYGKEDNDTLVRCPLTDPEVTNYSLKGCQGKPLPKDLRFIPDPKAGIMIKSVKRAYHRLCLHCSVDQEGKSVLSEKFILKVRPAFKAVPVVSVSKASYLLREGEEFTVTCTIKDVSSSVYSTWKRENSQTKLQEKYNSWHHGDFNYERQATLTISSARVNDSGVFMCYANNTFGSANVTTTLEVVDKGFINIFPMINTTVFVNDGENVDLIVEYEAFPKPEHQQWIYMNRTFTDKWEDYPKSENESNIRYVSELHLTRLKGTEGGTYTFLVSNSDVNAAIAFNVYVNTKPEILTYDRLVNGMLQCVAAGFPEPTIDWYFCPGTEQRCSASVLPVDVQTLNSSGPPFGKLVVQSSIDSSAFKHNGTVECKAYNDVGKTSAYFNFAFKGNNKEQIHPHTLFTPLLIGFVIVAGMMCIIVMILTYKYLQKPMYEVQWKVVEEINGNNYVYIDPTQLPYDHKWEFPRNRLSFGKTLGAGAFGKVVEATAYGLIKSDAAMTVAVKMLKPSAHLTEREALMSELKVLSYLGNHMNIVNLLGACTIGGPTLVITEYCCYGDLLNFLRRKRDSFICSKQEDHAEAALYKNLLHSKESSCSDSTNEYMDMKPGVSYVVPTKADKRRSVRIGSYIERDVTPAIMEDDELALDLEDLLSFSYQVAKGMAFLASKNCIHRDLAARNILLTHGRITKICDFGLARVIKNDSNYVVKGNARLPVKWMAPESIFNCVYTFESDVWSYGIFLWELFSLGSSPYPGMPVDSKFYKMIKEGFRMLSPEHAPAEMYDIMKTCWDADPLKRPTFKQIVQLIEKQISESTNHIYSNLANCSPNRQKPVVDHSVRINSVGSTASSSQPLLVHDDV
Sequence of Tyrosine-protein kinase JAK2 (Homo sapiens) (O60674 whole entry, the tested form may be a part): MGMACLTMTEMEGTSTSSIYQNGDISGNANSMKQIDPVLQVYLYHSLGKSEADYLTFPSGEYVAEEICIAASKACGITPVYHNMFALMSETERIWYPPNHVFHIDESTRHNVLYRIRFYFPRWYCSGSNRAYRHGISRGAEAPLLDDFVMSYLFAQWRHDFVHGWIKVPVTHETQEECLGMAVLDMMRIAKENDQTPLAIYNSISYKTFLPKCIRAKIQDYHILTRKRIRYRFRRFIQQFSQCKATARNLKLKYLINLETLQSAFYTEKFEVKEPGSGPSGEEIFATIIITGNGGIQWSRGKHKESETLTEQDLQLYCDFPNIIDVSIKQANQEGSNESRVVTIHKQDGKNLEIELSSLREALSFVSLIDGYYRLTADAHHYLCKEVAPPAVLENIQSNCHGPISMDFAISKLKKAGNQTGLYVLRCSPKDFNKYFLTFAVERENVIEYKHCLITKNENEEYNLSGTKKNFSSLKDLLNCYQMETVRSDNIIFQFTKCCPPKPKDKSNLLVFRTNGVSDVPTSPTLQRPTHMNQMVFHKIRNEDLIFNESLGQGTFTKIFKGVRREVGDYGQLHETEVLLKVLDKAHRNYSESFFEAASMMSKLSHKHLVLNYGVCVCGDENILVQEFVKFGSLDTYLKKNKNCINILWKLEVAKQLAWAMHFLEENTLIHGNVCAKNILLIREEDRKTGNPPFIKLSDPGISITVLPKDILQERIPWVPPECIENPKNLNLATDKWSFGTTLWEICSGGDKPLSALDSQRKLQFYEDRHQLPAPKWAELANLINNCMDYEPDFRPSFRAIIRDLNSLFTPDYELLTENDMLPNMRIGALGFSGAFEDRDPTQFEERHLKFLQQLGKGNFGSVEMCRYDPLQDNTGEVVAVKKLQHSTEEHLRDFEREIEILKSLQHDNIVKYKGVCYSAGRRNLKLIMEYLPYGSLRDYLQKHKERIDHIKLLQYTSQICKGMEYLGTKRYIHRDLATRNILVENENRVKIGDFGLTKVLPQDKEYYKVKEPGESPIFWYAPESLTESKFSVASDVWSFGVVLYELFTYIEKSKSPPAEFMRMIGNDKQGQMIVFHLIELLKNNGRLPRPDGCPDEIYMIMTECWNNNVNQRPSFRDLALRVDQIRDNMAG
Sequence of Macrophage colony-stimulating factor 1 receptor (Homo sapiens) (P07333 whole entry): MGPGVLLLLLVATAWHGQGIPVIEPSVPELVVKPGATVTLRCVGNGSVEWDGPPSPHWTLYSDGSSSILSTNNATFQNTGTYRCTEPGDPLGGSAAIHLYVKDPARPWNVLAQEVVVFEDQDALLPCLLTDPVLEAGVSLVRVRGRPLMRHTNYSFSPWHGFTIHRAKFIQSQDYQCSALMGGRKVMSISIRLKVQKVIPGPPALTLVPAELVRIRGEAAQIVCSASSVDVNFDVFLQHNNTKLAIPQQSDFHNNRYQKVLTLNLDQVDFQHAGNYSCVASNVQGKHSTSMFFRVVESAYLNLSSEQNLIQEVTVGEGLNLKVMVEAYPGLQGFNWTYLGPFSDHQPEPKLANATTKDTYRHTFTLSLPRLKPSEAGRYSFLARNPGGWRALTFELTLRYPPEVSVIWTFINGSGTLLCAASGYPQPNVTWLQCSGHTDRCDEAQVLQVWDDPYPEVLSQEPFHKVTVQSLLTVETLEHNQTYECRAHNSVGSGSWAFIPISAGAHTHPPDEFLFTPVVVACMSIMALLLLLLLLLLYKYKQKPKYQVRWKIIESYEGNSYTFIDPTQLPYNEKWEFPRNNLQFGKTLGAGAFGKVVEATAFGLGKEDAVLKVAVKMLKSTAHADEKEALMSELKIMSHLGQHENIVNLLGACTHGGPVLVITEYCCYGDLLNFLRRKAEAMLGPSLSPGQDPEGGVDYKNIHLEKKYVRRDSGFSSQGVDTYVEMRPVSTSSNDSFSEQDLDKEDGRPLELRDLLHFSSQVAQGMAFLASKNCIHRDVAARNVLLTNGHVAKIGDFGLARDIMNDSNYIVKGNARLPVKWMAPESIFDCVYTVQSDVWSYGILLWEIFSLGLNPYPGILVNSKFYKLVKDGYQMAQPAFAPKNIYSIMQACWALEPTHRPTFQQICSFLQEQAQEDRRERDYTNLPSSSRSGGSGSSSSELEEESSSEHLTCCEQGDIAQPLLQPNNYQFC
Sequence of 3-phosphoinositide-dependent protein kinase 1 (Homo sapiens) (O15530 whole entry, looked up): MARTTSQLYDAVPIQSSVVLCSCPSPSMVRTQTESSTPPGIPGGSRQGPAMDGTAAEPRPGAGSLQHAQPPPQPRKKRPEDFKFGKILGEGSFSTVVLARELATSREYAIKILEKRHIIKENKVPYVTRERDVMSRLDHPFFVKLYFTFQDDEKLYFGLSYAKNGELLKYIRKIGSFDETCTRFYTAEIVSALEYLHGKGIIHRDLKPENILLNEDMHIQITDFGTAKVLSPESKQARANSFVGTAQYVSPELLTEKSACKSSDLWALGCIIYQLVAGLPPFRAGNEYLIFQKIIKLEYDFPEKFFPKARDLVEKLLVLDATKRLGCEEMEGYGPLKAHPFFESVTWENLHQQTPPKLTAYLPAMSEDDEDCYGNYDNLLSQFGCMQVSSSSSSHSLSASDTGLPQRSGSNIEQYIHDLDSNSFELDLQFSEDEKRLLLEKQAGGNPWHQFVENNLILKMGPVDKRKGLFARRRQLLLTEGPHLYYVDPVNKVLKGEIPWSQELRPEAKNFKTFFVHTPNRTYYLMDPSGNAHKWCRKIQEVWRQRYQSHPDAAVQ
Sequence of Mitogen-activated protein kinase 14 (Homo sapiens) (Q16539 whole entry): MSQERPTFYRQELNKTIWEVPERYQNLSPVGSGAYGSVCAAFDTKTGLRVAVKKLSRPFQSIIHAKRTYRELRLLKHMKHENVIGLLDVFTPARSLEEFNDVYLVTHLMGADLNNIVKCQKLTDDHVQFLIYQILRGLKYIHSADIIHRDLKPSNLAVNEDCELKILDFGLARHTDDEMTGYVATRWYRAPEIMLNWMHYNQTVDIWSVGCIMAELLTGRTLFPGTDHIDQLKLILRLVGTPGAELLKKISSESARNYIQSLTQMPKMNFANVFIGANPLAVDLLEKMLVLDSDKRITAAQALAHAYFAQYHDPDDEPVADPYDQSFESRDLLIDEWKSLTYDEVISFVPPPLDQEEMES
Sequence of Proto-oncogene tyrosine-protein kinase Src (Homo sapiens) (P12931 2-536 limits assumed): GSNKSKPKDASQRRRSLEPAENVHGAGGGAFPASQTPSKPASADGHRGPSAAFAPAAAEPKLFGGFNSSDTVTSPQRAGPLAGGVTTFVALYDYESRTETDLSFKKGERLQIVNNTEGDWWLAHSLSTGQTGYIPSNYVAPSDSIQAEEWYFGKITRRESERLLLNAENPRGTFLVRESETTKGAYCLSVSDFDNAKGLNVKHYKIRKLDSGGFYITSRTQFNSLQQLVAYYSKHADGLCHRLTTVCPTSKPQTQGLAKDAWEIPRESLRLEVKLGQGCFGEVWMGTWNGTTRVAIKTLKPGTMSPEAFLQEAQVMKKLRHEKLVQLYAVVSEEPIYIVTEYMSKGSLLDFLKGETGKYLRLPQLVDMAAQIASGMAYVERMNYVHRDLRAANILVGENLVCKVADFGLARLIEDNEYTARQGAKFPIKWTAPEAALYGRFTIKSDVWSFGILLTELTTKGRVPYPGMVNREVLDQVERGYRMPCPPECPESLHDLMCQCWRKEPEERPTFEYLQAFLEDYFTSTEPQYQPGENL

Consider `CO[C@@H]1[C@H](N(C)C(=O)CCC(=O)NCCC(=O)NCCC(=O)NCCC(N)=O)C[C@H]2O[C@]1(C)n1c3ccccc3c3c4c(c5c6ccccc6n2c5c31)C(=O)NC4`, for which the Activity in test [1] was found to be 3.6%; in test [2] it was 2.4%; in test [3], 1%; in test [4] it was 93%. Moreover, the Selectivity ratio in test [5] was determined as 52.
As for `CO[C@@H]1[C@H](N(C)C(=O)CCC(=O)NCCC(=O)NCCC(=O)NCCC(=O)NCCC(=O)NCCC(=O)NCCC(=O)NCCC(=O)N[C@H]2CSSC[C@@H](C(=O)NCC(N)=O)NC(=O)CNC(=O)[C@H](Cc3ccccc3)NC(=O)[C@H](C(C)C)NC(=O)[C@H](CCCNC(=N)N)NC(=O)[C@H](Cc3ccccc3)NC(=O)[C@H](C(C)C)NC2=O)C[C@H]2O[C@]1(C)n1c3ccccc3c3c4c(c5c6ccccc6n2c5c31)C(=O)NC4` ({Staurosporine-Suc-βAla-βAla-βAla-βAla-βAla-βAla-βAla}-CVFRVFGCG-NH2; disulfide 1-8), the values for the Activity in [6] and in [7] were 0.45% and 100%, respectively.
For the compound `CO[C@@H]1[C@H](N(C)C(=O)CCC(=O)NCCC(=O)NCCC(=O)NCCC(=O)NCCC(=O)NCCC(=O)NCCC(=O)NCCC(=O)N[C@H]2CNC(=O)C[C@@H](C(N)=O)NC(=O)CNC(=O)[C@H](Cc3ccccc3)NC(=O)[C@H](C(C)C)NC(=O)[C@H](CCCNC(=N)N)NC(=O)[C@H](Cc3ccccc3)NC(=O)[C@H](C(C)C)NC2=O)C[C@H]2O[C@]1(C)n1c3ccccc3c3c4c(c5c6ccccc6n2c5c31)C(=O)NC4` ({Staurosporine-Suc-βAla-βAla-βAla-βAla-βAla-βAla-βAla}-[Dap]VFRVFGD-NH2; lactam 1-8), the Activity in test [8] was found to be 100%; in [9], 83%.
